Here are results for 14 compounds from ChEMBL document CHEMBL1125890, “Synthesis, calcium-channel-blocking activity, and antihypertensive activity of 4-(diarylmethyl)-1-[3-(aryloxy)propyl]piperidines and structurally related compounds” (J Med Chem, 1991).

Assay [1] relates to Rattus norvegicus. The experiment in a line: Antihypertensive activity expressed as change in mean arterial blood pressure (MABP) in spontaneously hypertensive rats (SHR), at 3-6h after 30 mg/kg oral administration. The class given is functional, Artery. In a few lines:
(§1)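 Adult male SHR, catheter implanted in carotid artery or abdominal aorta under anesthesia at least 24 h before dosing. Baseline pressure recorded 1-1.5 h. Compound given orally at 30 mg/kg as solution or suspension in 0.5% Tween 80/distilled H2O (v/v) or other vehicle. MABP read at 0.5, 1, 1.5, 2, 3, 4, 5 and 6 h. Average percent change from predose calculated per period. Paired one-tailed t test, p < 0.05. n = 3-6 rats unless noted.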

The subject of assay [2] is Rattus norvegicus. Briefly: Antihypertensive activity expressed as change in mean arterial blood pressure (MABP) in spontaneously hypertensive rats (SHR),at 0.5-2h after 30 mg/kg oral administration. It is filed as functional, Artery. The method in brief:
as §1

The species entered for assay [3] is Oryctolagus cuniculus. Briefly: Calcium channel-blocking activity by determined by ability to antagonize calcium-induced contractions of isolated rabbit aortic strips. It is filed as functional. The following applies: Aorta, read-out: pA2 (converted). The method in brief: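 Rabbit aortic strips were bathed in turn in CaCl2-containing buffer, CaCl2-free buffer, then depolarizing (KCl) CaCl2-free buffer. Cumulative CaCl2 addition induced contractions, recorded with force-displacement transducers. Responses were compared without and with 1–100 nM test compound. pA2 was calculated by the Van Rossum method from at least three tissues.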

For the compound `Fc1ccc(C(c2ccc(F)cc2)C2CCN(CCCSc3ccccc3)CC2)cc1`, the Change in assay [1] was -3%; in assay [2], -5%. In addition, in assay [3], the Kb was 3.16 nM.
`COc1cc(C(C)=O)ccc1OCCCN1CCC(C(c2ccc(Cl)cc2)c2ccc(Cl)cc2)CC1`: the Change in assay [1] was -9%; in assay [2], -3%. In assay [3], the Kb is 2.51 nM.
On the same counts, the results for `Fc1ccc(C(c2ccc(F)cc2)C2CCN(CCCOc3cccc4ccccc34)CC2)cc1` are -7%, -6% and 5.01 nM.
Turning to `COc1cc(C(C)=O)ccc1OCCN1CCC(C(c2ccc(F)cc2)c2ccc(F)cc2)CC1`, the Change in assay [1] is given as 0%; in assay [2], -4%. In addition, the Kb in assay [3] is 6.31 nM.
On the same counts, the results for `Fc1ccc(C(c2ccc(F)cc2)N2CCN(C/C=C/c3ccccc3)CC2)cc1` [FLUNARIZINE] are -1%, -1% and 5.01 nM.
Turning to `COc1cc(C(C)=O)ccc1OCCCN1CCC(C(N)(c2ccc(F)cc2)c2ccc(F)cc2)CC1`, the Change in assay [1] is on record as -10%; in assay [2], 1%. Moreover, the Kb in assay [3] is 31.6 nM.
Take `N#Cc1ccc(OCCCN2CCC(C(c3ccc(F)cc3)c3ccc(F)cc3)CC2)cc1`: the Change in assay [1] is -11%; in assay [2], 8%. In assay [3], the Kb was 5.01 nM.
For `COc1cc(C(C)=O)ccc1OCCCN1CCC(C(c2ccc(C)cc2)c2ccc(C)cc2)CC1`, the Change is listed as -2% in assay [1] and 3% in assay [2]. Also, in assay [3], the Kb is 15.8 nM.
Taken in the same sequence, the figures for `COc1cc(C(C)=O)ccc1OCCCN1CCC(C(c2ccc(F)cc2)c2ccc(F)c(F)c2)CC1` (configuration not stated) were -30%, -27% and 1.26 nM.
As to `COc1cc(C#N)ccc1OCCCN1CCC(C(c2ccc(F)cc2)c2ccc(F)cc2)CC1`, the Change is -9% in assay [1] and -3% in assay [2]. In addition, in assay [3], the Kb is 2 nM.
Consider `COc1cc(C(C)=O)ccc1OCCCCCCN1CCC(C(c2ccc(F)cc2)c2ccc(F)cc2)CC1`, for which the results for the Change in assay [1] and in assay [2] were -22% and -10%, respectively. In assay [3], the Kb is 6.31 nM.
On the same counts, the results for `COc1cc(OCCCN2CCC(C(c3ccc(F)cc3)c3ccc(F)cc3)CC2)ccc1C(C)=O` are -11%, -5% and 3.16 nM.
`COc1cc(C(C)=O)ccc1OCCCN1CCC(C(NC(C)=O)(c2ccc(F)cc2)c2ccc(F)cc2)CC1`: the Change is -7% in assay [1] and -3% in assay [2]. In addition, the Kb in assay [3] is 63.1 nM.
`COc1cc(C(C)=O)ccc1OCCCN1CCC(C(c2ccccc2)c2ccccc2)CC1`: the values for the Change in assay [1] and in assay [2] were -12% and -20%, respectively. In assay [3], the Kb is 6.31 nM.
